Measurements as given in ChEMBL document CHEMBL3769318, “The Rational Design of Selective Benzoxazepin Inhibitors of the α-Isoform of Phosphoinositide 3-Kinase Culminating in the Identification of (S)-2-((2-(1-Isopropyl-1H-1,2,4-triazol-5-yl)-5,6-dihydrobenzo[f]imidazo[1,2-d][1,4]oxazepin-9-yl)oxy)propanamide (GDC-0326)” (J Med Chem, 2016).

Legend:
[1] = target: Phosphatidylinositol 4,5-bisphosphate 3-kinase catalytic subunit alpha isoform (Homo sapiens, UniProt P42336); assay: Inhibition of recombinant PI3K alpha (unknown origin) using PIP2 as substrate by fluorescence polarization assay; conditions: read-out: Ki(app)
Sequence of Phosphatidylinositol 4,5-bisphosphate 3-kinase catalytic subunit alpha isoform (P42336 whole entry, canonical isoform): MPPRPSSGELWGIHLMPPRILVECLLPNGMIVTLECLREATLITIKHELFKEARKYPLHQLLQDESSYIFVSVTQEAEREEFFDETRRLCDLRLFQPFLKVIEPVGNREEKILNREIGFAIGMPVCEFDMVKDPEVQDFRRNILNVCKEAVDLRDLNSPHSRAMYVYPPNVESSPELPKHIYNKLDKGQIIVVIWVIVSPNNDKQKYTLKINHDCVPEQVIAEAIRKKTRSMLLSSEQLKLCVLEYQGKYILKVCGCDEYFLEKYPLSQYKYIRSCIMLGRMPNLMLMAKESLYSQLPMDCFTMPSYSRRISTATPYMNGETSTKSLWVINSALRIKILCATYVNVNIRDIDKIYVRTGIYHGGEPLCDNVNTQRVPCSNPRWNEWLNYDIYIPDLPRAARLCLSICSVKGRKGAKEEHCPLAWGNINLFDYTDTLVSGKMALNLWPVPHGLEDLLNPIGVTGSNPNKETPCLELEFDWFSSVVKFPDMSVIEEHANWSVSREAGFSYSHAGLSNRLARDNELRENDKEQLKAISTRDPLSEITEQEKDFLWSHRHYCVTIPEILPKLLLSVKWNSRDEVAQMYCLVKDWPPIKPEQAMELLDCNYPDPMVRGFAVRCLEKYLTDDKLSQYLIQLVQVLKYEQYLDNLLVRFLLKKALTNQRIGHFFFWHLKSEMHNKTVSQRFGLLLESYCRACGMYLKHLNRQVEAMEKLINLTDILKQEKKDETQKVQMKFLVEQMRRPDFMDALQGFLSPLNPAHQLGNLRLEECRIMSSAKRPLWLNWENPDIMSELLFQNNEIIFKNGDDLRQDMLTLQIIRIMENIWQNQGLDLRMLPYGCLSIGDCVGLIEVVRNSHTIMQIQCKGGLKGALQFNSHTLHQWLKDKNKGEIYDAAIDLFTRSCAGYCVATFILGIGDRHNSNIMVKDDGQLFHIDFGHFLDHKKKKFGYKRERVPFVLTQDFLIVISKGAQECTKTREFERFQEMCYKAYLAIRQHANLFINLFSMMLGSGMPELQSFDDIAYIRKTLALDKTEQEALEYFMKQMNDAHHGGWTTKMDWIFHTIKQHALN

[2] = Clearance in Sprague-Dawley rat at 1 mg/kg, iv; type: ADME, organism-based; conditions: in vivo
[3] = Antiproliferative activity against human MCF7-neo/Her2 cells after 3 days by luminescence plate reader method; type: functional, cell-based; conditions: 72 h
[4] = Antiproliferative activity against human PC3 cells after 4 days by luminescence plate reader method; type: functional, cell-based; conditions: PC-3, 96 h
[5] = Plasma protein binding in CD-1 mouse at 5 uM after 4 hrs by LC-MS/MS analysis; type: ADME, cell-free; conditions: mouse, 4 h, 5 µM
Method in brief: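 Equilibrium dialysis of pooled plasma (n ≥ 3) spiked with compound at 5 µM total against PBS pH 7.4, 37 °C, 5% CO2, for 4 h; plasma and buffer concentrations measured by LC-MS/MS; percent unbound calculated as buffer/plasma ×100.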

[6] = Cytotoxicity against human KPL4 cells after 4 days by luminescence plate reader method; type: functional, cell-based; conditions: KPL4, 96 h
[7] = Toxicity in SCID beige mouse xenografted with human KPL4 cells; type: organism-based; conditions: in vivo
Method in brief: (§1)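 Breast cancer xenografts: MCF7-neo/HER2 grown in nude mice, KPL-4 in scid beige mice. Compound given orally once daily for 21 days at 0.78, 1.56, 3.25, 6.25 or 12.5 mg/kg in 0.5% methylcellulose/0.2% Tween-80, versus vehicle-treated mice. Tolerability judged by body weight loss, with under 10% loss as the criterion.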

[8] = Toxicity in nude mouse xenografted with human MCF7-neo/Her2 cells; type: organism-based; method in brief: as §1
[9] = Clearance in NCR nude mouse at 1 mg/kg, iv; type: ADME, organism-based; conditions: in vivo
[10] = Oral bioavailability in NCR nude mouse at 25 mg/kg; type: ADME, organism-based; conditions: in vivo
animal or person [11] = conditions: Homo sapiens, po, 504 h, read-out: TGI
animal or person [12] = conditions: Homo sapiens, KPL4, po, 504 h, read-out: TGI
Mus musculus [13] = organism: Mus musculus; assay: animal or person; conditions: 1 h, read-out: INH
Mus musculus [14] = assay: Volume of distribution at steady state in NCR nude mouse at 1 mg/kg, iv; conditions: in vivo

SMILES	Ki [1] [nM]	clearance [2] [mL/min/kg]	EC50 [3] [nM]	also measured
COC(=O)Nc1ccc2c(c1)OCCc1cc(-c3nncn3-c3ccccc3Cl)sc1-2	1	–	–	–
CC(C)n1ncnc1-c1cn2c(n1)-c1cnc(O[C@@H](C)C(N)=O)cc1OCC2	1	62	–	–
CC[C@H](Oc1ccc2c(c1)OCCn1cc(-c3ncnn3C(C)C)nc1-2)C(N)=O	0.5	–	200	EC50 [4]: 2900 nM
CC(C)n1ncnc1-c1cn2c(n1)-c1cnc(N3CCCC3)cc1OCC2	1.3	125	–	–
CNC(=O)[C@@H]1CCCN1c1cc2c(cn1)-c1nc(-c3ncnn3C(C)C)cn1CCO2	30	–	–	–
CC(C)n1ncnc1-c1cn2c(n1)-c1cnc(N3CCC[C@@H]3C(N)=O)cc1OCC2	3.2	–	–	–
CC(C)n1ncnc1-c1cn2c(n1)-c1cnc(OC(C)(C)C(N)=O)cc1OCC2	3.1	–	–	–
CC(C)n1ncnc1-c1cn2c(n1)-c1ccc(N3CCC[C@H]3C(N)=O)cc1OCC2	0.03	33	10	EC50 [4]: 150 nM
Cc1nc(-c2cn3c(n2)-c2ccc(-c4cnn(C(C)(C)C(N)=O)c4)cc2OCC3)n(C(C)C)n1 [TASELISIB]	–	–	30	PPB [5]: 97.5%; EC50 [6]: 10 nM; MTD [7]: 25 mg/kg; MTD [8]: 25 mg/kg; clearance [9]: 3 mL/min/kg; bioavailability [10]: 100%; inhibition in vivo at 25 mg/kg (animal or person [11]): 116%; inhibition in vivo at 25 mg/kg (animal or person [12]): 125%; inhibition in vivo at 25 mg/kg (Mus musculus [13]): 74%; Vdss (Mus musculus [14]): 0.3 L/kg
